4 molecules from ChEMBL document CHEMBL1124791, “Structure-activity relationships of the lissoclinamides: cytotoxic cyclic peptides from the ascidian Lissoclinum patella” (J Med Chem, 1990) can be followed below.

Converted amounts (≈) assume the structure as drawn.

The subject of assay [1] is T-24. The assay is described as follows: Concentration required for 50% inhibition of growth by the compound in transitional bladder carcinoma T24 cells. The class given is functional, cell-based, Homo sapiens. Summed up:
(§1)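 Cells kept in RPMI 1640 with 10% fetal calf serum at 37 °C, 5% CO2, then plated at 1 × 10^4 per 100 μL and left overnight. Exposure to varying concentrations for 1 h, followed by 48 h incubation. MTT (5 mg/mL stock) added for 4 h at 37 °C and formazan dissolved in 0.08 M HCl/2-propanol. Absorbance read at 540 nm against 690 nm reference. Three experiments, eight assays per point.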

Assay [2] relates to MRC5CV1. Description: Concentration required for 50% inhibition of growth by the compound in SV-40 transformed fibroblasts (MRC5CV1). The class given is functional, cell-based. The following applies: Homo sapiens. Summed up: as §1
Assay [3] is described as follows: Concentration required for 50% inhibition of growth by the compound in normal peripheral blood lymphocytes. Type of assay: functional, cell-based, Homo sapiens. Summed up: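 Human lymphocytes isolated from whole blood on Ficoll Paque, stimulated with PHA (1 μL/mL) for 72 h and plated at 1 × 10^5/mL. Compounds added over 100 to 0.1 μg/mL. Survival measured after 24 h by MTT colorimetric assay, with formazan dissolved in acidic 2-propanol and absorbance read at 540 nm.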

The mark [4] stands for this setting: Homo sapiens, T-24, read-out: IC50.

For `CC(C)C1NC(=O)C2N=C(OC2C)C2CCCN2C(=O)C(Cc2ccccc2)NC(=O)c2csc(n2)C(Cc2ccccc2)NC(=O)C2CSC1=N2` (stereo in doubt; form 1), the results for the IC50 in assay [1] (t-24), in assay [2] and in assay [3] were 6 µg/mL (≈ 8.09 µM), 1 µg/mL (≈ 1.35 µM) and 8 µg/mL (≈ 10.8 µM), respectively.

For `CC(C)C1NC(=O)C2N=C(OC2C)C2CCCN2C(=O)C(Cc2ccccc2)NC(=O)c2csc(n2)C(Cc2ccccc2)NC(=O)c2csc1n2` (stereo not given), the IC50 (as a rule, the point on the concentration scale where inhibition reaches its midpoint) in assay [1] (setting [4]) was 10 µg/mL (≈ 13.5 µM); in assay [2] it was 15 µg/mL (≈ 20.3 µM); in assay [3], 20 µg/mL (≈ 27 µM).

On to `CC(C)[C@@H]1NC(=O)[C@H]2N=C(O[C@@H]2C)[C@@H]2CCCN2C(=O)[C@H](Cc2ccccc2)NC(=O)[C@@H]2CSC(=N2)[C@H](Cc2ccccc2)NC(=O)[C@@H]2CSC1=N2`, for which the IC50 came to 0.06 µg/mL (≈ 0.0806 µM) in assay [1] (setting [4]), 0.04 µg/mL (≈ 0.0538 µM) in assay [2] and 0.08 µg/mL (≈ 0.108 µM) in assay [3].

Molecule `CC(C)C1NC(=O)C2N=C(OC2C)C2CCCN2C(=O)C(Cc2ccccc2)NC(=O)c2csc(n2)C(Cc2ccccc2)NC(=O)C2CSC1=N2` (stereo in doubt; form 2) registered an IC50 in assay [1] (t-24) of 0.8 µg/mL (≈ 1.08 µM).
